Published values pooled from the literature.
Protocols differ between the studies behind these lines.
Target: D(2) dopamine receptor (DRD2, Homo sapiens, UniProt P14416)
Concentration: 10 µM

The inhibition of `c1cncc(OC[C@H]2CN(CCN3CCc4ccccc43)CCO2)c1` is reported as 36.3% (ligand displacement; radioligand).
The inhibition of `N#Cc1cc(Cn2c(N3CCCC3)nc3ccccc32)ccc1F` is reported as -11.5% (ligand displacement).
For `COc1ccc(S(N)(=O)=O)cc1C(=O)NCCCN1CCN(c2ccccc2C)CC1`, the inhibition was 45.1% (enzyme activity; inhibitor).
The inhibition of `COc1ccc2c(c1)C(=O)N(CCN1CCN(c3ccccc3OC)CC1)C2` is reported as 66.6% (ligand displacement; radioligand).
The inhibition of `O=C1N=C(N2CCCCN2)S/C1=C\c1ccc(F)cc1O` is reported as under 10% (ligand displacement; radioligand).
With `Cc1ccc(-c2cnc([C@@]3(O)CC[C@H](C(=O)O)C(C)(C)C3)s2)cc1Nc1cccc(C(F)(F)F)n1` the inhibition was -5.34% (ligand displacement).
`COc1cc(C(C)=O)ccc1OCC(O)CN1CCN(c2cc(Cl)ccc2C)CC1` (centres unmarked) gave an inhibition of 33% (enzyme activity; inhibitor).
The inhibition of `CN(C)C(=O)Cn1cc(-c2nc(C3(c4ccc(-c5cnc(N)nc5)cc4)CC3)no2)cn1` is reported as 16.1% (cell-free assay).
The inhibition of `O=C(CN1CCO[C@@H](COc2cccnc2)C1)N1CCc2ccccc21` is reported as 5.5% (ligand displacement; radioligand).
`CN(C)CC#Cc1ccc(OCCCc2sc(N3CCc4cccc(C(=O)Nc5nc6ccccc6s5)c4C3)nc2C(=O)O)c(F)c1` gave an inhibition of 31.5% (ligand displacement).
`Cc1c(Cl)cccc1-c1ccc(CNCC(O)c2ccccc2)o1` (centres unmarked) has an inhibition of 46.8% (enzyme activity; inhibitor).
`Cc1ncccc1OC[C@@H]1CN(CCN2CCc3ccccc32)CCO1` gave an inhibition of 15.2% (ligand displacement; radioligand).
`NS(=O)(=O)c1cc(NC(=O)Cc2ccccc2)ccc1Oc1cccc(Cl)c1` gave an inhibition of -7.81% (ligand displacement).
`O=C1c2ccccc2CCCN1CCCCN1CCN(c2ccccn2)CC1` has an inhibition of 93% (ligand displacement; radioligand).
`COc1ccc(CCN2C(=O)CC(N3CCN(c4ccc(Cl)cc4)CC3)C2=O)cc1OC` (centres unmarked) has an inhibition of 11.9% (enzyme activity; inhibitor).
For `Clc1cccc(OC[C@H]2CN(CCN3CCc4ccccc43)CCO2)c1`, the inhibition was 63.1% (ligand displacement; radioligand).
For `COc1ccccc1N1CCN(CCCCN2C(=O)C3CCCCN3C2=O)CC1` (centres unmarked), the inhibition was 72.6% (enzyme activity; inhibitor).
`Cc1noc([C@H]2C[C@@H](c3ccc(C(F)(F)F)cc3)CN(C(=O)N3CCS(=O)(=O)C3)C2)n1` gave an inhibition of -0.15% (ligand displacement).
For `Cc1ccccc1N1CCN(CCCCN2C(=O)C3CCCN3C2=O)CC1` (centres unmarked), the inhibition was 42.3% (enzyme activity; inhibitor).
With `C[C@@H](c1cccc(C#N)c1)n1cc(Cl)cc(C(N)=O)c1=N` the inhibition was -3.06% (ligand displacement).
